The values below come from ChEMBL document CHEMBL2321805, “N-methyldihydroquinazolinone derivatives of Retro-2 with enhanced efficacy against Shiga toxin” (J Med Chem, 2013).

Molecules are shown by their SMILES. The source made the active and inactive calls. No cut-off for these calls is given here.

Assay [1] has as its system HeLa. Briefly: Cytoprotective activity against shiga toxin-induced cytotoxicity in human HeLa cells at 30 uM incubated for 4 hrs prior to shiga toxin addition measured after 20 hrs by liquid scintillation counting analysis. Type of assay: functional, cell-based.
In assay [2] the test system is HeLa. The assay can be described thus: Cytoprotective activity against shiga toxin-induced cytotoxicity in human HeLa cells at 30 uM incubated for 4 hrs prior to shiga toxin addition measured after 20 hrs by liquid scintillation counting analysis relative to Retro-2. Type of assay: functional.
The test system of assay [3] is HeLa. The assay can be described thus: Inhibition of shiga toxin retrograde transport in human HeLa cells after 20 mins by sulfation assay relative to control. Type of assay: functional.
Assay [4] relates to HeLa. The assay can be described thus: Inhibition of shiga toxin retrograde transport in human HeLa cells assessed as relocalization of syntaxin 5 at 20 uM after 30 mins by immunofluorescence staining. Type of assay: functional, cell-based. An outline of the steps: (§1)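 HeLa cells were treated for 30 min with 20 μM compound or DMSO carrier, then fixed. They were immunolabeled for syntaxin 5 and the Golgi marker giantin and imaged by confocal microscopy with a 60× oil objective (NA 1.4). Maximum projections of 6–8 Z slices at 250 nm spacing are shown.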

Assay [5] concerns HeLa. The assay can be described thus: Inhibition of shiga toxin retrograde transport in human HeLa cells assessed as change in golgi apparatus morphology at 20 uM after 30 mins by immunofluorescence staining. Format: functional, cell-based. The gist of the method: as §1

The EC50 is the concentration needed to bring the measured effect to its halfway point. Low readings indicate an effect from little substance, high ones a need for much substance. In the assay on HeLa [1], `Cc1ccc(C2N(C)c3ccccc3C(=O)N2c2ccccc2I)s1` (racemic) came in with an EC50 of 5.4 µM. Besides, the Activity in the assay with HeLa [2] came to 254%.
Compound `O=C1c2ccccc2NC(c2ccc(-c3cccs3)s2)N1c1ccccc1` (racemic) returned an EC50 in the assay on HeLa [1] of 5.1 µM. The compound also displayed an Activity in the assay on HeLa [2] of 111.6%.
On the same counts, the results for `Cc1ccc(C2N(C)c3ccccc3C(=O)N2c2ccccc2S(=O)(=O)c2ccccc2)s1` (racemic) are 8 µM and 145%.
Take `CSc1ccccc1N1C(=O)c2ccccc2N(C)C1c1ccc(C)s1` (racemic): in the assay on HeLa [1], the EC50 was determined as 3.8 µM. The Activity with HeLa [2] was 150.6%.
Compound `Cc1ccc(C2Nc3ccc(F)cc3C(=O)N2c2ccccc2)s1` (racemic) yielded an EC50 with HeLa [1] of 10.6 µM. Besides, the Activity in the assay on HeLa [2] amounted to 167.2%.
As to `CCc1ccc(C2N(C)c3ccccc3C(=O)N2c2ccccc2)s1` (racemic), in the assay with HeLa [3], the “inhibition (INH)” value is on record as 0%. Further, the EC50 with HeLa [1] worked out at 4.2 µM. Moreover, the Activity with HeLa [2] amounted to 323%.
Regarding `CN1c2ccccc2C(=O)N(c2ccccc2)C1c1ccc(-c2ccccc2)s1` (racemic), the EC50 with HeLa [1] was 2.1 µM. In the assay on HeLa [2], this compound returned an Activity of 309%.
`Cc1ccc(C2N(C)c3ccccc3C(=O)N2c2ccccc2F)s1` (racemic): the EC50 with HeLa [1] stood at 5.5 µM. Also, the Activity in the assay with HeLa [2] is reported as 208.6%.
On the same counts, the results for `O=C1c2ccccc2NC(c2ccc(Br)s2)N1c1ccccc1` (racemic) are 13.7 µM and 146%.
On the same counts, the results for `O=C1c2ccccc2NC(c2ccc(-c3ccccn3)s2)N1c1ccccc1` (racemic) are 12 µM and 468%.
On the same counts, the results for `Cc1ccc(C2N(C)c3ccccc3C(=O)N2c2ccccc2Cl)s1` (racemic) are 8.2 µM and 230%.
Consider `Cc1nc(-c2ccc(C3Nc4ccccc4C(=O)N3c3ccccc3)s2)cs1` (racemic), for which the “inhibition (INH)” value in the assay on HeLa [3] is on record as 0%. In the assay with HeLa [1], this compound displayed an EC50 of 1.4 µM. Moreover, in the assay with HeLa [2], the Activity was 271%.
For the compound `Cc1ccc(C2Nc3ccccc3C(=O)N2c2ccccc2)s1` (racemic), in the assay with HeLa [4], the inhibition result is “Active”. In the assay with HeLa [3], the “inhibition (INH)” value is on record as 36.9%. In addition, the EC50 with HeLa [1] was 27.3 µM. The compound further gave an Activity with HeLa [2] of 100%.
The compound `O=C1c2ccccc2NC(c2ccc(-c3ccco3)s2)N1c1ccccc1` (racemic) registered an EC50 in the assay on HeLa [1] of 4 µM. In the assay with HeLa [2], this compound displayed an Activity of 438%.
On the same counts, the results for `COc1ccccc1N1C(=O)c2ccccc2N(C)C1c1ccc(C)s1` (racemic) are 5.4 µM and 264.4%.
As for `Cc1nc(-c2ccc(C3N(C)c4ccccc4C(=O)N3c3ccccc3)s2)cs1` (racemic), the inhibition entry in the assay with HeLa [5] and in the assay with HeLa [4] was “Active” each time. Further, in the assay with HeLa [3], the “inhibition (INH)” value stood at 0%. Also, a half-maximal response in the assay on HeLa [1] (EC50) required 0.3 µM. The compound also showed an Activity in the assay on HeLa [2] of 301%.
For the compound `CCc1ccc(C2Nc3ccccc3C(=O)N2c2ccccc2)s1` (racemic), the “inhibition (INH)” value in the assay on HeLa [3] came to 13.5%. The compound further returned an EC50 with HeLa [1] of 8.7 µM. Moreover, the Activity in the assay with HeLa [2] is listed as 166%.
`Cc1ccc(C2N(C)c3ccccc3C(=O)N2c2ccccc2)s1` (racemic): in the assay on HeLa [3], the “inhibition (INH)” value turned out to be 38.7%. In the assay on HeLa [1], the EC50 was determined as 10.2 µM. This compound displayed an Activity with HeLa [2] of 275%.
In turn, `CSc1ccc(C2N(C)c3ccccc3C(=O)N2c2ccccc2)s1` (racemic) came in with an EC50 with HeLa [1] of 4.8 µM. In the assay on HeLa [2], this compound gave an Activity of 265.9%.
